B1: Osa-1-4 twister ribozyme (parent)
chain: CCGCCUAACACUGCCAAUGCCGGUCCCAAGCCCGGAUAAAAGUGGAGGGGGCGG

Variants of: B1
Experiment: self-cleavage, relative activity (ratio to wild type); higher = more cleavage; co-transcriptional
Outline: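 The 48 positions downstream of the cleavage site in a 54-nucleotide Oryza sativa twister ribozyme template were synthesised at 97 % wild-type base and 1 % of each other base. The template was transcribed in vitro at 37 °C for 2 h, with self-cleavage allowed during transcription. Reads with or without upstream sequence after deep sequencing marked cleavage status, and relative activity is fraction cleaved normalised to wild type.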
In the case of CCGCCUAACACUGCCAAUGCCGGUCCCAAGCGCGGAUGAAAGUGGAGGGGGCGG, the self-cleavage is reported as 0.18. With CCGCCUAACACUGCCAAUGCCGGUCCCAAGCUCGGAUGAAAGUGGAGGGGGCGG the self-cleavage was 0.12. With CCGCCUAACACUGCCAAUGCCGGUCCCAAGCACGGAUGAAAGUGGAGGGGGCGG the self-cleavage was 0.09. CCGCCUAACACUUCCAAUGCCGGUCCCAAGCCCGGAUGAAAGUGGAGGGGGCGG showed a self-cleavage of 0.03. With CCGCCUAACACUCCCAAUGCCGGUCCCAAGCCCGGAUGAAAGUGGAGGGGGCGG the self-cleavage was 0.03. Variant CCGCCUAACACUACCAAUGCCGGUCCCAAGCCCGGAUGAAAGUGGAGGGGGCGG has a self-cleavage of 0.12. In the case of CCGCCUAACACUGCCAAUACCGGUCCCAAGCCCGGAUGAAAGUGGAGGGGGCGG, the self-cleavage is reported as 0.46. In the case of CCGCCUAACACUGCCAAUCCCGGUCCCAAGCCCGGAUGAAAGUGGAGGGGGCGG, the self-cleavage is reported as 0.06. For CCGCCUAACACUGCCAAUUCCGGUCCCAAGCCCGGAUGAAAGUGGAGGGGGCGG, the self-cleavage was 0.14. CCGCCUAACACUGCCAAUGCCGGUCCCAAGACCGGAUGAAAGUGGAGGGGGCGG showed a self-cleavage of 0.03. In the case of CCGCCUAACACUGCCAAUGCCGGUCCCAAGGCCGGAUGAAAGUGGAGGGGGCGG, the self-cleavage is reported as 0.13. Variant CCGCCUAACACUGCCAAUGCCGGUCCCAAGUCCGGAUGAAAGUGGAGGGGGCGG has a self-cleavage of 0.73. CCGCCUAACACUGCCAAUGCCGGUCCCAAGCCGGGAUGAAAGUGGAGGGGGCGG gave a self-cleavage of 0.07. With CCGCCUAACACUGCCAAUGCCGGUCCCAAGCCUGGAUGAAAGUGGAGGGGGCGG the self-cleavage was 0.78. Variant CCGCCUAACACUGCCAAUGCCGGUCCCAAGCCAGGAUGAAAGUGGAGGGGGCGG has a self-cleavage of 0.11. With CCGCCUAACACUGCCAAUGCCGGUCCCAAGCCCGGAUGAAAGUGGAGGGGGGGG the self-cleavage was 0.96. Work on CCGCCUAACACUGCCAAUGCCGGUCCCAAGCCCGGAUGAAAGUGGAGGGGGUGG yielded a self-cleavage of 0.95. Work on CCGCCUAACACUGCCAAUGCCGGUCCCAAGCCCGGAUGAAAGUGGAGGGGGAGG yielded a self-cleavage of 1.02. Variant CCGCCUAACACUGACAAUGCCGGUCCCAAGCCCGGAUGAAAGUGGAGGGGGCGG has a self-cleavage of 0.07. In the case of CCGCCUAACACUGGCAAUGCCGGUCCCAAGCCCGGAUGAAAGUGGAGGGGGCGG, the self-cleavage is reported as 0.13. With CCGCCUAACACUGUCAAUGCCGGUCCCAAGCCCGGAUGAAAGUGGAGGGGGCGG the self-cleavage was 0.13. Variant CCGCCUAACACUGCCAAUGCCGGUACCAAGCCCGGAUGAAAGUGGAGGGGGCGG has a self-cleavage of 0.09. CCGCCUAACACUGCCAAUGCCGGUGCCAAGCCCGGAUGAAAGUGGAGGGGGCGG showed a self-cleavage of 0.11. For CCGCCUAACACUGCCAAUGCCGGUUCCAAGCCCGGAUGAAAGUGGAGGGGGCGG, the self-cleavage was 0.78. CCGCCUAAUACUGCCAAUGCCGGUCCCAAGCCCGGAUGAAAGUGGAGGGGGCGG showed a self-cleavage of 0.7. CCGCCUAACACUGCCAAUGACGGUCCCAAGCCCGGAUGAAAGUGGAGGGGGCGG showed a self-cleavage of 0.9. For CCGCCUAACACUGCCAAUGUCGGUCCCAAGCCCGGAUGAAAGUGGAGGGGGCGG, the self-cleavage was 0.98. For CCGCCUAACACUGCCAAUGGCGGUCCCAAGCCCGGAUGAAAGUGGAGGGGGCGG, the self-cleavage was 0.19. CCGCCUAACACUGCCAAUGCCUGUCCCAAGCCCGGAUGAAAGUGGAGGGGGCGG gave a self-cleavage of 0.85. Work on CCGCCUAACACUGCCAAUGCCAGUCCCAAGCCCGGAUGAAAGUGGAGGGGGCGG yielded a self-cleavage of 1.01. CCGCCUAACACUGCCAAUGCCCGUCCCAAGCCCGGAUGAAAGUGGAGGGGGCGG gave a self-cleavage of 0.13. Work on CCGCCUAACACUGCCAAUGCCGGUCCAAAGCCCGGAUGAAAGUGGAGGGGGCGG yielded a self-cleavage of 0.16. With CCGCCUAACACUGCCAAUGCCGGUCCGAAGCCCGGAUGAAAGUGGAGGGGGCGG the self-cleavage was 0.09. In the case of CCGCCUAACACUGCCAAUGCCGGUCCUAAGCCCGGAUGAAAGUGGAGGGGGCGG, the self-cleavage is reported as 0.18. CCGCCUAACAUUGCCAAUGCCGGUCCCAAGCCCGGAUGAAAGUGGAGGGGGCGG showed a self-cleavage of 0.94. In the case of CCGCCUAACAAUGCCAAUGCCGGUCCCAAGCCCGGAUGAAAGUGGAGGGGGCGG, the self-cleavage is reported as 0.8. In the case of CCGCCUAACAGUGCCAAUGCCGGUCCCAAGCCCGGAUGAAAGUGGAGGGGGCGG, the self-cleavage is reported as 0.68. For CCGCCUAACACUGCCAAUGCCGGUCUCAAGCCCGGAUGAAAGUGGAGGGGGCGG, the self-cleavage was 0.85. Work on CCGCCUAACACUGCCAAUGCCGGUCGCAAGCCCGGAUGAAAGUGGAGGGGGCGG yielded a self-cleavage of 0.14. CCGCCUAACACUGCCAAUGCCGGUCACAAGCCCGGAUGAAAGUGGAGGGGGCGG showed a self-cleavage of 0.06. For CCGCCUAACACUGCCAAUGCCGCUCCCAAGCCCGGAUGAAAGUGGAGGGGGCGG, the self-cleavage was 0.08. With CCGCCUAACACUGCCAAUGCCGUUCCCAAGCCCGGAUGAAAGUGGAGGGGGCGG the self-cleavage was 0.1. CCGCCUAACACUGCCAAUGCCGAUCCCAAGCCCGGAUGAAAGUGGAGGGGGCGG gave a self-cleavage of 0.47. For CCGCCUAACACUGCCAAUGCUGGUCCCAAGCCCGGAUGAAAGUGGAGGGGGCGG, the self-cleavage was 1.01. Work on CCGCCUAACACUGCCAAUGCGGGUCCCAAGCCCGGAUGAAAGUGGAGGGGGCGG yielded a self-cleavage of 0.08. Variant CCGCCUAACACUGCCAAUGCAGGUCCCAAGCCCGGAUGAAAGUGGAGGGGGCGG has a self-cleavage of 0.78. With CCGCCUAACACUGCGAAUGCCGGUCCCAAGCCCGGAUGAAAGUGGAGGGGGCGG the self-cleavage was 0.35. CCGCCUAACACUGCUAAUGCCGGUCCCAAGCCCGGAUGAAAGUGGAGGGGGCGG gave a self-cleavage of 0.47. Variant CCGCCUAACACUGCAAAUGCCGGUCCCAAGCCCGGAUGAAAGUGGAGGGGGCGG has a self-cleavage of 0.33.

— the RNAGym collection of RNA variant scans (doi:10.1002/anie.201605470)
